ERp5 block: inhibitors of human ERp5; Q15084; ERp5 insulin aggregation, absorbance 650 nm, 90 min; inhibition, % at 9.99 µM; 0.05% of 350,000 active; AID 651711;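 active = mean replicate inhibition above about 25%, with every replicate also reaching it, limit read from the data, passing the limit was not always enough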
SIRT5 block: inhibitors of human sirtuin-5 desuccinylase; Q9NXA8; Purified SirT5, succinyl-peptide AMC, trypsin-coupled fluorescence; inhibition, % at 15 µM; 1.1% of 330,000 active; AID 652115; in the data active = inhibition above about 15%
Target sequence (Q9NXA8 whole entry, looked up): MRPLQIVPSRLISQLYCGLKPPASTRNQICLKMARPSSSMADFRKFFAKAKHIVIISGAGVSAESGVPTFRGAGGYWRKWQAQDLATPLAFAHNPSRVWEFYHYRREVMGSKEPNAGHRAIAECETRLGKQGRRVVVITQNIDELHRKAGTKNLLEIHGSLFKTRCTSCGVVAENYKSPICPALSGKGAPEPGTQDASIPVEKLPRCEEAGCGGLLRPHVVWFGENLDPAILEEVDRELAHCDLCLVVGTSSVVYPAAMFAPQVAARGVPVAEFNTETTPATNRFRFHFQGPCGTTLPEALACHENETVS
PDI turbidity: blocks human protein disulfide isomerase activity; 0.052% of 350,000 active; P07237; AID 588391; inhibition, % at 10 µM; PDI insulin aggregation turbidity, A650, 90 min;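 active = mean inhibition across replicates of 30% or more, whatever share of single replicates reach that level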
GSIS activator: GLuc luminescence reporter in INS-1E cells, primary screen for activators of glucose-dependent secretion of insulin; INS-1E GLuc reporter insulin secretion, 2-3 h; activation, % at 16.6 µM; 0.61% of 370,000 active; AID 743287;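 active = lowest replicate activation of at least 40%, so every replicate reaches that level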;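 note: 0% = median of neutral control wells and 100% = median of IBMX positive control wells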
S100A4 inh HTS: inhibitors of human S100A4 binding to myosin IIA peptide; P26447; S100A4/TAMRA-MyoIIA peptide fluorescence polarization; inhibition, % at 10.7 µM; 0.14% of 360,000 active;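 active = mean inhibition of at least 70% across replicates, with every replicate also reaching that level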
Target sequence (P26447 whole entry, looked up): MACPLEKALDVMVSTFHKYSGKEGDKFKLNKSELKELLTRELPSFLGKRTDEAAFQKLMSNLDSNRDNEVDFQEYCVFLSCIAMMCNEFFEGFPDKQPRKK
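Test system: S100A4 monomer protein; Medium: HEPES pH 7.2 with CaCl2, KCl, NaCl, DTT, Triton; Probe or stimulus: TAMRA-labelled myosin IIA heavy-chain peptide probe, 5 nM; Doses: one dose per compound; Times: polarization read 5 min after assay mix addition, stable 5–60 min; Benchmarks: neutral control DMSO, positive control TFP.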
Starred values were filed as active, the others as inactive; · = no result shown. This is a sample that favours compounds with a hit; in the whole collection about 1.5% have one here.

SMILES	ERp5 block	SIRT5 block	PDI turbidity	GSIS activator	S100A4 inh HTS
CCOC(=O)c1ccc2c(c1)sc(=NC(=O)c1ccco1)n2CCOC	·	·	16	65*	·
CCOC(=O)C1=C(c2ccccc2)N=c2s/c(=C\c3cccc(O)c3)c(=O)n2C1c1cccs1 (stereo not drawn)	·	·	61*	·	·
O=C(CSc1nc2ccsc2c(=O)n1CC1CCC(C(=O)O)CC1)c1ccc(Cl)cc1 (stereo not drawn)	-2	16*	6	-1	-3
O=C1c2ccccc2C(=O)c2c1cccc2N1CCCC1	4	9	1	·	0
CCC(=O)Nc1ccc2c(c1)OC[C@H](C)N(Cc1ccccc1C(=O)O)C[C@@H](C)[C@@H](OC)CN(C)C2=O	1	-1	·	10	4
C[C@@H](NC(=O)C[C@H]1CC[C@H](NC(=O)c2cccnc2)[C@H](CO)O1)c1ccccc1	-2	4	·	6	-6
O=C(C1CCCC1)N1C[C@@H]2[C@H](c3ccccc31)[C@H](CO)N2C(=O)Cc1ccccn1	2	0	·	-19	1
O=C(N/N=C/c1cc(Br)ccc1O)c1ccncc1	1	-2	0	1	-6
CCCS(=O)(=O)N1CCn2c(nc3ccccc32)C1	0	15*	·	2	-1
CC(NC(=O)COC(=O)c1ccccc1Nc1ccccc1)c1ccccc1 (stereo not drawn)	·	·	9	85*	·
CCCCOC(=O)c1cc(=O)[nH]c2ccc(C)cc12	-1	-5	0	1	0
CCN1CCN(c2cc(C)c3cc(NC(=S)NCCN(C)C)ccc3n2)CC1	-6	21*	-1	0	-20
C[C@H](CO)N1C[C@H](C)[C@H](CN(C)S(=O)(=O)c2ccccc2F)OCc2cn(nn2)CCCC1=O	·	·	·	8	·
CCOC(=O)Cc1csc(NC(=O)c2cc(C)cc(C)c2)n1	-2	16*	8	-8	-3
COC(=O)[C@@H]1[C@@H](CO)[C@@H]2Cn3c(ccc(-c4ccccc4)c3=O)[C@@H]2N1C(=O)CC1CC1	-1	-7	·	4	76*
Cc1noc(C)c1S(=O)(=O)N(C)C[C@H]1Oc2ccc(NC(=O)Nc3ccc4c(c3)OCO4)cc2CC(=O)N([C@H](C)CO)C[C@@H]1C	8	-8	·	-11	10
Cc1cc(C(=O)OCC(=O)NCc2ccccc2)c2ccccc2n1	-6	-1	5	67*	6
C[C@@H]1CCCCO[C@H](CN(C)S(=O)(=O)c2ccc(F)cc2)[C@@H](C)CN([C@@H](C)CO)C(=O)c2cc(NS(=O)(=O)c3ccc(Cl)cc3)ccc2O1	-3	17*	·	-1	1
CCCc1nn2c(=O)cc(CSCC(=O)Nc3nnc(CC)s3)nc2s1	0	-1	-7	2	7
COc1ccc(S(=O)(=O)Nc2ccc3c(c2)C(=O)N([C@H](C)CO)C[C@H](C)[C@H](CN(C)S(=O)(=O)c2ccccc2)OCCCC[C@H](C)O3)cc1	-9	17*	·	0	-2
O=S(=O)(c1cccc(F)c1)N1CC[C@@H]2[C@@H](CO)Nc3ccc(-c4cccc(F)c4)cc3[C@@H]21	·	·	·	2	·
CCS(=O)(=O)Nc1ccc2c(c1)C(=O)N(C)[C@@H]1CC[C@@H](CC(=O)OC)O[C@@H]1CO2	3	-3	·	11	2
C[C@@H]1CN([C@H](C)CO)C(=O)c2cccc(NC(=O)Nc3cccc4ccccc34)c2O[C@@H]1CN(C)C(=O)Nc1ccc(C(F)(F)F)cc1	42*	7	·	7	-4
CCC(=O)N1[C@H](CN(CC)C(C)=O)[C@@H](c2ccc(-c3ccccc3)cc2)[C@@H]1CO	-3	·	·	9	·
CCCC#Cc1cnc2c(c1)C(=O)N([C@H](C)CO)C[C@H](C)[C@H](CN(C)Cc1ccc3c(c1)OCO3)O2	·	·	·	-9	·

Compound activity deposited in PubChem BioAssay by Broad Institute.
